Laboratory results from ChEMBL document CHEMBL1123291, “Modified di- and tripeptides of the C-terminal portion of oxytocin and vasopressin as possible cognition activation agents” (1986).
Non-standard residues stand in square brackets, D forms with d. Residues, ends and D or L forms follow the SMILES beside them. ξ: configuration not given here. *: point of attachment. Arg(NO2) = N=C(NCCC[C@H](N)C(=O)O)N[N+](=O)[O-]; ξArg(NO2) = N=C(NCCCC(N)C(=O)O)N[N+](=O)[O-]; Cbz = O=C(OCc1ccccc1)*; Boc = CC(C)(C)OC(=O)*; ξK = NCCCCC(N)C(=O)O

What was measured:
Format in all cases: functional
Rattus norvegicus [1] = experiment: Ability (% reversal in rats) to reverse electroconvulsive shock-induced amnesia in rodents at a dose of 0.0010 (mg/kg) (following i.m. administration)
Summary of the method: (§1)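 Passive avoidance (step-through, lighted vs darkened compartment). […], ECS (20 mA, 1 s) was given transcorneally via saline-soaked electrodes, and maximal hindlimb extension was required. Drug was given im at selected doses 2 h post-training. One hour later, entry latency to the dark side was recorded, with 60 s counted as retention. At least 75% of ECS controls had to be amnesic. Replicates were mostly not run.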

Rattus norvegicus [2] = experiment: Ability (% reversal in rats) to reverse electroconvulsive shock-induced amnesia in rodents at a dose of 0.010 (mg/kg) administered intramuscularly (im); summary of the method: as §1
Rattus norvegicus [3] = experiment: Ability (% reversal in rats) to reverse electroconvulsive shock-induced amnesia in rodents at a dose of 0.10 (mg/kg) (following intramuscular dosing); summary of the method: as §1
Rattus norvegicus [4] = experiment: Compound was tested for its ability (% reversal in rats) to reverse electroconvulsive shock-induced amnesia in rodents at a dose of 1 (mg/kg) administered intramuscularly (im); summary of the method: as §1
Rattus norvegicus [5] = experiment: Compound was tested for its ability (% reversal in rats) to reverse electroconvulsive shock-induced amnesia in rodents at a dose of 10 (mg/kg) administered intramuscularly (im); summary of the method: as §1
Rattus norvegicus [6] = experiment: Compound was tested for its ability (% reversal in rats) to reverse electroconvulsive shock-induced amnesia in rodents at a dose of 100 (mg/kg) administered intramuscularly (im); summary of the method: as §1
Mus musculus [7] = experiment: Ability to reverse electroconvulsive shock-induced amnesia in rodents following 1 ug/kg i.m. administration.; summary of the method: as §1
Mus musculus [8] = experiment: Ability to reverse electroconvulsive shock-induced amnesia in rodents following 0.01 mg/kg i.m. administration.; settings: route intramuscular; summary of the method: as §1
Mus musculus [9] = experiment: Ability to reverse electroconvulsive shock-induced amnesia in rodents following 0.1 mg/kg i.m. administration.; settings: route intramuscular; summary of the method: as §1
Rattus norvegicus [10] = experiment: Compound was tested for its ability (% reversal in rats) to reverse electroconvulsive shock-induced amnesia in rodents at a dose of 0.010 (mg/kg) administered intramuscularly (im).; summary of the method: as §1

SMILES	Reversal (Rattus norvegicus [1]) [%]	Reversal (Rattus norvegicus [2]) [%]	Reversal (Rattus norvegicus [3]) [%]	Reversal (Rattus norvegicus [4]) [%]	Reversal (Rattus norvegicus [5]) [%]	Reversal (Rattus norvegicus [6]) [%]	Reversal (Mus musculus [7]) [%]	Reversal (Mus musculus [8]) [%]	Reversal (Mus musculus [9]) [%]	Reversal (Rattus norvegicus [10]) [%]
CC(C)CC(CSCC(=O)O)NC(=O)c1ccccn1 (stereo not given)	57	0	14	–	–	–	–	–	–	–
NC(=O)CNC(=O)COCC1CCCN1C(=O)OCc1ccccc1 (stereo not given)	56	33	20	–	–	–	–	–	–	–
Cc1ccc(S(=O)(=O)N2CCCC2CN[C@@H](CC(C)C)C(=O)NCC(N)=O)cc1 (stereo not given in full)	0	0	34	75	62	87	–	–	–	–
CC(C)CC(OCC1CCCN1C(=O)OCc1ccccc1)C(=O)NCC(=O)O (stereo not given)	29	71	43	–	–	–	–	–	–	–
O=C(NC(Cc1ccccc1)CN1C(=O)C2CCCN2C(=O)C1Cc1c[nH]cn1)c1ccccc1 (stereo not given)	0	0	43	50	30	83	–	–	–	–
CC(C)(C)OC(=O)N1CCCC1CN[C@@H](CCCCNC(=O)OCc1ccccc1)C(=O)NCC(N)=O (stereo not given in full)	16	33	16	–	–	–	–	–	–	–
CC(C)CC(CSCC(N)=O)NCC1CCCN1C(=O)OCc1ccccc1 (stereo not given)	45	25	25	–	–	–	–	–	–	–
CC(C)CC(OCC1CCCN1C(=O)OCc1ccccc1)C(=O)NCC(N)=O (stereo not given)	33	0	0	–	–	–	–	–	–	–
CC(C)CC(/C=C/CC(N)=O)NC(=O)C1CCCN1C(=O)OCc1ccccc1 (stereo not given)	33	77	44	–	–	–	–	–	–	–
O=C(NCCCCC(SCC1CCCN1C(=O)OCc1ccccc1)C(=O)[O-])OCc1ccccc1.[Na+] (stereo not given)	45	12	45	–	–	–	–	–	–	–
Cc1ccc(S(=O)(=O)N2CCCC2CNC(CC(C)C)C(=O)NCC(=O)O)cc1 (stereo not given)	33	33	0	–	–	–	–	–	–	–
CC(C)CC1CN(C[C@H](CC(C)C)NC(=O)[C@@H]2CCC(=O)N2)CC(=O)N1 (stereo not given in full)	–	–	–	0	0	0	–	–	–	–
O=C(NCCCCC(CO)NC(=O)C1CCCN1C(=O)OCc1ccccc1)OCc1ccccc1 (stereo not given)	50	40	40	0	20	0	–	–	–	–
CC(C)CC(CSCC(=O)O)NC(=O)C1CCCN1C(=O)OCc1ccccc1 (stereo not given)	57	57	14	–	–	–	69	77	69	–
CC(C)CC(COCC(=O)O)NC(=O)C1CCCN1C(=O)OCc1ccccc1 (stereo not given)	29	0	0	–	–	–	–	–	–	–
CC(C)C[C@@H](CSCC(=O)O)NCC1CCCN1C(=O)OCc1ccccc1 (stereo not given in full)	20	80	60	60	0	100	–	–	–	–
O=C(O)COCC1CCCN1C(=O)OCc1ccccc1 (stereo not given)	40	40	50	37	62	62	–	–	–	–
NC(=O)CNC(=O)[C@H](CCCCNC(=O)OCc1ccccc1)NCC1CCCN1 (stereo not given in full)	0	16	33	16	16	83	–	–	–	–
Cc1ccc(C(=O)NC(CSCC(=O)O)CC(C)C)s1 (stereo not given)	60	60	20	–	–	–	–	–	–	–
CCSCCNC(=O)C(CC(C)C)SCC1CCCN1C(=O)OCc1ccccc1 (stereo not given)	33	0	0	–	–	–	–	–	–	–
CCCNC(=O)C(CC(C)C)SCC1CCCN1C(=O)OCc1ccccc1 (stereo not given)	60	20	20	–	–	–	–	–	–	–
CC(C)CC(COCC(N)=O)NC(=O)C1CCCN1C(=O)OCc1ccccc1 (stereo not given)	42	57	14	–	–	–	–	–	–	–

SMILES	Reversal (Rattus norvegicus [1]) [%]	Reversal (Rattus norvegicus [2]) [%]	Reversal (Rattus norvegicus [3]) [%]	Reversal (Rattus norvegicus [4]) [%]	Reversal (Rattus norvegicus [5]) [%]	Reversal (Rattus norvegicus [6]) [%]	Reversal (Mus musculus [7]) [%]	Reversal (Mus musculus [8]) [%]	Reversal (Mus musculus [9]) [%]	Reversal (Rattus norvegicus [10]) [%]
COc1ccc(C(=O)N2CCCC2C(=O)NC(CSCC(=O)O)CC(C)C)cc1 (stereo not given)	40	–	60	–	–	–	12	50	12	0
NC(=O)CC[C@@H]1NC(=O)[C@H](Cc2ccccc2)NC(=O)[C@H](Cc2ccc(O)cc2)NC(=O)[C@@H](N)CSSC[C@@H](C(=O)N2CCC[C@H]2C(=O)N[C@@H](CCCN=C(N)N)C(=O)NCC(N)=O)NC(=O)[C@H](CC(N)=O)NC1=O	0	100	60	–	–	–	–	–	–	–
Cc1ccc(S(=O)(=O)N2CCCC2C(=O)NC(CNCC(=O)O)CC(C)C)cc1 (stereo not given)	17	33	17	–	–	–	–	–	–	–
O=C(O)CNC(=O)COCC1CCCN1C(=O)OCc1ccccc1 (stereo not given)	14	43	57	–	–	–	–	–	–	–
NCCCC[C@H](NC(=O)[C@@H]1CCCN1C(=O)[C@@H]1CSSC[C@H](N)C(=O)N[C@@H](Cc2ccc(O)cc2)C(=O)N[C@@H](Cc2ccccc2)C(=O)N[C@@H](CCC(N)=O)C(=O)N[C@@H](CC(N)=O)C(=O)N1)C(=O)NCC(N)=O	20	–	56	–	–	–	58	58	67	20
CC(C)(C)OC(=O)N1CCC[C@H]1C(=O)N[C@@H](CCCN=C(N)N)C(=O)NCC(N)=O (Boc-Pro-Arg-Gly-NH2)	–	–	–	–	–	–	0	43	71	–
CC(C)(C)OC(=O)N1CCC[C@H]1C(=O)N[C@@H](CCCCNC(=O)OCc1ccccc1)C(=O)NCC(N)=O (Boc-Pro-Lys(Cbz)-Gly-NH2)	–	–	–	–	–	–	91	63	0	–
CC(C)(C)OC(=O)N1CCC[C@H]1C(=O)N[C@@H](CCCCN)C(=O)NCC(N)=O (Boc-Pro-Lys-Gly-NH2)	–	–	–	–	–	–	25	17	33	–
CC(C)(C)OC(=O)N1CCC[C@H]1C(=O)N[C@@H](CCC/N=C(\N)N[N+](=O)[O-])C(=O)NCC(N)=O (Boc-Pro-[Arg(NO2)]-Gly-NH2)	–	–	–	–	–	–	44	20	33	–
CC(C)(C)OC(=O)NC(CCC/N=C(\N)N[N+](=O)[O-])C(=O)NCC(N)=O (stereo not given) (Boc-[ξArg(NO2)]-Gly-NH2)	–	–	–	–	–	–	33	53	73	–
CC(C)(C)OC(=O)NC(CCCCNC(=O)OCc1ccccc1)C(=O)NCC(N)=O (stereo not given) (Boc-[ξK](Cbz)-Gly-NH2)	33	47	16	–	–	–	48	53	35	–
CC(C)C[C@H](NC(=O)[C@@H]1CCCN1C(=O)OCc1ccccc1)C(=O)NCC(N)=O (Cbz-Pro-Leu-Gly-NH2)	–	–	–	–	–	–	93	47	100	–
CC(C)(C)OC(=O)NCCCC[C@H](NC(=O)[C@@H]1CCCN1C(=O)OCc1ccccc1)C(=O)NCC(N)=O (Cbz-Pro-Lys(Boc)-Gly-NH2)	50	0	0	–	–	–	–	–	–	–
COC(=O)CNC(=O)[C@H](CCCCNC(=O)OC(C)(C)C)NC(=O)[C@@H]1CCCN1C(=O)OCc1ccccc1 (Cbz-Pro-Lys(Boc)-Gly-OMe)	–	–	–	–	–	–	91	54	0	–
NCCCC[C@H](NC(=O)[C@@H]1CCCN1C(=O)OCc1ccccc1)C(=O)NCC(N)=O (Cbz-Pro-Lys-Gly-NH2)	–	–	–	–	–	–	9	100	63	–
NCCCC[C@H](NC(=O)[C@@H]1CCCN1C(=O)OCc1ccccc1)C(=O)NCC(=O)O (Cbz-Pro-Lys-Gly-OH)	–	–	–	–	–	–	100	79	79	–
CC(C)(C)OC(=O)NCCCCC(NC(=O)OCc1ccccc1)C(=O)NCC(N)=O (stereo not given) (Cbz-[ξK](Boc)-Gly-NH2)	–	–	–	–	–	–	33	25	33	–
NC(=O)CNC(=O)[C@@H](N)CCCN=C(N)N (H-Arg-Gly-NH2)	–	–	–	–	–	–	51	20	27	–
N=C(N)NCCC[C@H](NC(=O)[C@@H]1CCCN1)C(=O)NCC(N)=O (H-Pro-Arg-Gly-NH2)	–	–	–	–	–	–	30	0	30	–
CC(C)C[C@H](NC(=O)[C@@H]1CCCN1)C(=O)NCC(N)=O (H-Pro-Leu-Gly-NH2)	14	43	43	–	–	–	42	33	42	–
NCCCC[C@H](NC(=O)[C@@H]1CCCN1)C(=O)NCC(N)=O (H-Pro-Lys-Gly-NH2)	78	78	78	–	–	–	100	48	39	–
